Most compounds without a hit are left out; they make up all but 2.1% or so of the library.
APJ agonist: agonists of human apelin receptor APJ, primary screen, CHO-K1 cells, PathHunter beta-arrestin, luminescence. P35414. 0% DMSO wells, 100% apelin. activation, % at 20 µM. 330,000 compounds, 0.11% hits. AID 2520, 2010;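 active = activation more than six SD over the plate average, tested at 20 µM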;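 note: 0% = DMSO alone and 100% = apelin-13 at 10 nM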
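Test system: CHO-K1 APJ beta-arrestin complementation cell line. Amount: cell density 1000 per well. Controls: DMSO negative, 10 nM Apelin-13 positive. Signal: luminescent beta-gal fragment complementation, chemiluminescent substrate. Read-out basis: agonist-driven arrestin binding to APJ. Timing: compound stimulation 90 min at 25 °C, detection 60 min.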
CXCR6 block: CXCR6 receptor inhibitors, primary screen, cell-based, beta-arrestin, luminescence, CHO-K1 PathHunter, 1536-well. C-X-C chemokine receptor type 6 (Homo sapiens), O00574. inhibition, % at 20 µM. 360,000 compounds, 0.36% hits; in the data active = inhibition above about 34%, passing the limit was not always enough;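 note: antagonist mode with CXCL16 agonist at 10 nM final; 0% = 10 nM CXCL16 with DMSO and 100% = unstimulated wells without agonist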
EBI2 block: EBI2 receptor antagonists, beta-arrestin recruitment, primary screen, cell-based, luminescence, 7a,25-OHC stimulation, uHTS | AID 651636, 2012 | inhibition, % at 5 µM | 7a,25-OHC stimulated | G-protein coupled receptor 183 (Homo sapiens), P32249 | 360,000 compounds, 0.81% hits; in the data active = inhibition above about 38%;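 note: enzyme fragment complementation signal reports receptor beta-arrestin coupling in cells; 0% = agonist plus DMSO wells and 100% = wells without agonist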
m5-HT2A agonist: mouse Htr2a agonists via beta-arrestin recruitment, primary screen, cell-based, luminescence; 5-hydroxytryptamine receptor 2A (Mus musculus), P35363; CHO-K1 mHTR2A beta-arrestin complementation; percent of 30 µM serotonin response; activation, % at 7.6 µM; 360,000 compounds, 0.66% hits;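 active = activation above a run cutoff, the mean activation of all tested compounds plus 3 SD, cut at about 14% in these data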;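 note: 0% = plate median of compound wells and 100% = 30 µM serotonin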
Target sequence (P35363 whole entry, looked up): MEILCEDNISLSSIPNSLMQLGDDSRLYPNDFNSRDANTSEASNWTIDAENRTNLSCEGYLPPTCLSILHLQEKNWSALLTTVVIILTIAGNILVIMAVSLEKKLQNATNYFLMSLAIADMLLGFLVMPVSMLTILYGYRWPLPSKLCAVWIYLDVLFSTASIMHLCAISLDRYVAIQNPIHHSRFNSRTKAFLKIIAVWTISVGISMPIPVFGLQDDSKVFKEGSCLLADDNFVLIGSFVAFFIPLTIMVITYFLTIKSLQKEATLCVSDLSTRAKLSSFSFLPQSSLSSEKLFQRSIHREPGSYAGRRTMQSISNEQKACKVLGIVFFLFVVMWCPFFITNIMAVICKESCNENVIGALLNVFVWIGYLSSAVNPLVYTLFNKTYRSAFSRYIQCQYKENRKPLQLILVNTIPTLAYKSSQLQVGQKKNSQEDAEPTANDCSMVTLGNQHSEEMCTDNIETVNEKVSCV
CCR6 antag: CCR6 receptor antagonists, primary screen, cell-based, CHO-K1, luminescence, beta-arrestin, uHTS. inhibition, % at 20 µM. CHO-K1 CCR6 PathHunter beta-arrestin, CCL20-stimulated. 340,000 compounds, 0.49% hits. AID 493098, 2011. C-C chemokine receptor type 6 (Homo sapiens), P51684;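 active = compounds whose inhibition of the agonist-driven luminescence signal at 20 µM reaches about 50%, limit read from the data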;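 note: cells stimulated with CCL20 at 14 nM final; plate controls were DMSO with CCL20 for no effect and DMSO without agonist for full effect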
APJ antagonist: antagonists of human apelin receptor APJ, primary screen, CHO-K1 cells, beta-arrestin complementation, luminescence | 330,000 compounds, 0.32% hits | AID 2521, 2010 | inhibition, % at 20 µM | P35414;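 active = inhibition above about 40% at 20 µM, limit read from the data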;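 note: cells challenged with 10 nM apelin-13 agonist together with compound; plate controls were apelin-13 plus DMSO wells for no effect and DMSO wells lacking apelin-13 for full effect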
APJ antag conf: APJ antagonists blocking beta-arrestin recruitment, confirmation, cell-based, luminescence, single concentration, uHTS hits. shares compounds with APJ antagonist. antagonist mode. inhibition, % at 20 µM. 950 compounds, 66% hits. AID 2766, 2010; in the data active = inhibition above about 50%
CXCR6 antag conf: CXCR6 receptor antagonists, confirmation, cell-based, single concentration, beta-arrestin, luminescence. shares compounds with CXCR6 block. CHO-K1 CXCR6 PathHunter beta-arrestin. inhibition, % at 20 µM. 700 compounds, 65% hits. AID 602409, 2012;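 active = mean inhibition over four retests above 40%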;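 note: receptor stimulated with 10 nM CXCL16 agonist; beta-galactosidase fragment complementation upon beta-arrestin recruitment to receptor; plate controls were CXCL16 plus DMSO for no effect and DMSO without CXCL16 for full effect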
EBI2 antag conf: EBI2 antagonist hit retest, beta-arrestin, confirmation, cell-based, single concentration, luminescence, 7a,25-OHC stimulation. shares compounds with EBI2 block. 7a,25-OHC antagonism. inhibition, % at 5 µM. 2,400 compounds, 29% hits. AID 651997, 2013;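 active = inhibition of at least 50%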
EBI2 agonist: EBI2 agonist activity of antagonist hits, confirmation, counter-screen for EBI2 antagonist project, cell-based, single concentration, agonist mode, luminescence | shares compounds with EBI2 block | EBI2-expressing cells, 60 min; 0% vehicle, 100% 7α,25-dihydroxycholesterol control | activation, % at 5 µM | 2,400 tested, under 10 active;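 active = activation of at least 50%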
bGal cs: E. coli beta-galactosidase enzyme inhibition, confirmation, counter-screen for EBI2 antagonist project, biochemical, luminescence, single concentration; shares compounds with EBI2 block; purified beta-galactosidase, luminescent Galacton Star, 15 min; 2,400 compounds, 1% hits; inhibition, % at 5 µM;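 active = replicate-average signal at least 3 plate SD below neutral wells, shown as high inhibition, flagging enzyme-inhibiting false positives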;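 note: 0% = DMSO wells with enzyme and 100% = wells lacking enzyme; higher means stronger loss of beta-gal luminescence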
* hit, by the source's call; · = no result given.

SMILES	APJ agonist	CXCR6 block	EBI2 block	m5-HT2A agonist	CCR6 antag	APJ antagonist	CXCR6 antag conf	others
COC(=O)C1=CN(Cc2ccc(OC)c(OC)c2)C=C(C(=O)OC)C1c1cccc(OC)c1OC	-3	2	-5	12	7	-15	·
O=C(COc1ccccc1)N1CCN(C(=O)c2cccs2)CC1	-1	1	14	7	-16	10	·
N#CC(C#N)=C1C=CC=CN1/C(=C\c1ccccc1Cl)C(=O)c1ccccc1	·	93*	22	-3	116*	·	82*
Cn1c(=O)[nH]c(=O)c2c1nc(Sc1nc3ccccc3s1)n2Cc1ccccc1	-10	52*	17	-11	68*	54*	54*	APJ antag conf=50
O=C(NC1CCCCC1)C(c1ccc(C(F)(F)F)cc1)n1c(=O)c(-c2cc3ccccc3[nH]2)nc2ccccc21 (stereo not given)	·	·	-3	-3	·	·	·
NNC(=S)Nc1ccc(C(F)(F)F)cc1Cl	1	47*	-1	-2	31	-12	7
CC(C)OCC(O)CN1CCC(Cc2ccccc2)CC1 (stereo not given)	-1	-1	6	-10	-10	17	·
CCOC(=O)C1CCCN(c2c(C(=O)c3ccccc3)cnc3ccc(OC)cc23)C1 (stereo not given)	-12	70*	41	-9	83*	58*	69*	APJ antag conf=96*
O=C1c2ccccc2C(=O)N1CC#CCN1CCN(C(c2ccccc2)c2ccccc2)CC1	-3	14	13	-8	13	12	·
O=C(CSc1n[nH]c(=O)n1C1CC1)Nc1ccccc1	2	-4	13	-1	-9	6	·
CCCOc1cccc(-c2cc(C(=O)N/N=C/c3ccccn3)c3ccccc3n2)c1	-12	57*	48*	-18	70*	48*	46*	APJ antag conf=54*;EBI2 antag conf=61*;EBI2 agonist=0;bGal cs=2
CC(=O)NCC1COc2ccccc2O1 (stereo not given)	-6	10	2	12	-6	10	·
Cc1nc2c(OCc3ccc(C(F)(F)F)cc3)cccn2c1N(C)CC1CC1	·	47*	22	-13	·	·	24
Cc1ccc(CN2C(=O)C(Cc3ccccc3)Nc3ncnc(N4CCN(c5ccccc5)CC4)c32)cc1 (stereo not given)	-21	74*	60*	-31	80*	74*	72*	APJ antag conf=111*;EBI2 antag conf=62*;EBI2 agonist=-3;bGal cs=37*
C/C(=N\NC(=O)c1ccc(F)cc1)c1ccccn1	-11	72*	64*	-5	80*	60*	86*	APJ antag conf=87*;EBI2 antag conf=84*;EBI2 agonist=-2;bGal cs=-10
Cc1cc(-c2ccccc2)nc2cc(C(=O)NCCCn3ccnc3)nn12	-4	8	-4	-1	-1	13	·
COc1ccc2c(c1O)C(=O)c1ccccc1C2=O	2	·	·	·	·	-107	·
COc1cccc(NC(=O)c2cc3c(=O)n4ccccc4nc3n(CC(C)C)c2=N)c1	-1	5	13	4	27	41*	·	APJ antag conf=17
Cc1ccccc1CS(=O)(=O)c1nnc([C@H](Cc2ccccc2)NC(=O)OC(C)(C)C)o1	-4	64*	21	-3	89*	24	58*
COC(=O)c1ccc(CN2C(=O)NC3(CCCc4ccccc43)C2=O)o1 (stereo not given)	-1	46*	-1	1	31	5	-5
COc1ccc(Nc2nc(-c3c(C)nc4ncccn34)cs2)cc1	·	-13	25	-3	-5	·	·
OCCNc1cnc2ccccc2n1	-2	5	-3	14	3	-24	·
COc1ccccc1-c1cc(C(=O)N2CCN(c3ccccc3OC)CC2)no1	-1	-1	18	2	-5	11	·
COc1ccc(/C=N/Nc2ccccc2)cc1Cn1nc(C)c([N+](=O)[O-])c1C	-4	51*	13	5	37	8	13
Cc1ccc(C(=O)Nc2ccnc(-c3cccnc3)n2)cc1	-2	4	23	11	6	4	·
SMILES	APJ agonist	CXCR6 block	EBI2 block	m5-HT2A agonist	CCR6 antag	APJ antagonist	CXCR6 antag conf	others
CCOc1ccc2oc(C(=O)Nc3ccc4c(c3)OCO4)c(C)c2c1	1	-5	4	-12	8	20	·
O=C(C#Cc1ccccc1)c1ccco1	-4	69*	21	10	70*	58*	83*	APJ antag conf=74*
Cc1ccc2nc3sc(C(=O)N4CCCc5ccccc54)c(N)c3cc2c1	-13	-3	54*	-2	19	76*	·	APJ antag conf=-8;EBI2 antag conf=55*;EBI2 agonist=0;bGal cs=10
Cc1nc2nc(C)c(NS(=O)(=O)c3cccs3)c(=O)n2[nH]1	-2	5	0	5	10	-2	·
O=C(Nc1ccc(Cc2ccncc2)cc1)C1CCC(N2C(=O)C3C4C=CC(C5CC45)C3C2=O)CC1 (stereo not given)	-2	2	11	11	5	6	·
CN1CCc2cc(Cl)c(O)cc2[C@@H](c2ccccc2)C1	·	-1	·	7	6	·	·
O=C(NC1CCS(=O)(=O)C1)C1CCCC1 (stereo not given)	0	-11	1	7	3	7	·
Cc1ccc(C(=O)CNc2ccc(Br)cc2)cc1	-16	39	74*	-5	56*	84*	·	APJ antag conf=102*;EBI2 antag conf=66*;EBI2 agonist=-4;bGal cs=4
Cc1ccc(-n2c(SCCN)nnc2-c2cccc(C)c2)cc1	-8	44*	18	-10	60*	42*	49*	APJ antag conf=70*

Bioassay records (PubChem)
